# Legend:
# [1] = substrate: C[C@H](C(=O)NCc1ccccc1)C(=O)Oc1cccc(C(=O)O)c1; assay: (§1) Ratio of Kcat to Km for Streptomyces R61 DD-peptidase; settings: Streptomyces sp. R61
# In short: (§2)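 Steady-state kinetics in 100 mM MOPS, pH 7.5, 25 °C. Substrate stocks were made in DMSO and diluted into buffer to a final DMSO below 5%. Initial rates of enzyme-catalysed turnover were followed spectrophotometrically. Steady-state parameters were derived from these initial rates. Buffer hydrolysis of the substrates was measured separately as pseudo-first-order rate constants.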
# [2] = substrate: C[C@@H](C(=O)NCc1ccccc1)C(=O)Oc1cccc(C(=O)O)c1; assay: as §1; settings: Streptomyces sp. R61; in short: as §2
# [3] = substrate: CO[C@@H](C(=O)NCc1ccccc1)C(=O)Oc1cccc(C(=O)O)c1; assay: as §1; settings: Streptomyces sp. R61; in short: as §2
# [4] = substrate: O=C(CC(=O)Oc1cccc(C(=O)O)c1)NCc1ccccc1; assay: as §1; settings: Streptomyces sp. R61; in short: as §2
# [5] = substrate: O=C(O)c1cccc(OC(=O)C(Cc2ccccc2)C(=O)NCc2ccccc2)c1; assay: as §1; settings: Streptomyces sp. R61; in short: as §2
# [6] = substrate: CN(Cc1ccccc1)C(=O)CC(=O)Oc1cccc(C(=O)O)c1; assay: as §1; settings: Streptomyces sp. R61; in short: as §2
# [7] = substrate: O=C(O)c1cccc(OC(=O)C2Cc3ccccc3N(Cc3ccccc3)C2=O)c1; assay: as §1; settings: Streptomyces sp. R61; in short: as §2
# [8] = substrate: O=C(CC(=O)N(Cc1ccccc1)Cc1ccccc1)Oc1cccc(C(=O)O)c1; assay: as §1; settings: Streptomyces sp. R61; in short: as §2
# [9] = substrate: O=C(O)c1cccc(OC(=O)C2CCN(Cc3ccccc3)C2=O)c1; assay: as §1; settings: Streptomyces sp. R61; in short: as §2
# [10] = substrate: C[C@H](C(=O)NCc1ccccc1)C(=O)Oc1cccc(C(=O)O)c1; assay: (§3) Activity at Streptomyces R61 DD-peptidase by spectrophotometry; settings: Streptomyces sp. R61; in short: as §2
# [11] = substrate: C[C@@H](C(=O)NCc1ccccc1)C(=O)Oc1cccc(C(=O)O)c1; assay: as §3; settings: Streptomyces sp. R61; in short: as §2
# [12] = substrate: CO[C@@H](C(=O)NCc1ccccc1)C(=O)Oc1cccc(C(=O)O)c1; assay: as §3; settings: Streptomyces sp. R61; in short: as §2
# [13] = substrate: O=C(CC(=O)Oc1cccc(C(=O)O)c1)NCc1ccccc1; assay: as §3; settings: Streptomyces sp. R61; in short: as §2
# [14] = substrate: O=C(O)c1cccc(OC(=O)C2Cc3ccccc3N(Cc3ccccc3)C2=O)c1; assay: as §3; settings: Streptomyces sp. R61; in short: as §2
# [15] = substrate: O=C(O)c1cccc(OC(=O)C2CCN(Cc3ccccc3)C2=O)c1; assay: as §3; settings: Streptomyces sp. R61; in short: as §2
# [16] = substrate: C[C@H](C(=O)NCc1ccccc1)C(=O)Oc1cccc(C(=O)O)c1; assay: (§4) Ratio of Kcat to Km for Enterobacter cloacae P99 beta-lactamase; in short: as §2
# [17] = substrate: C[C@@H](C(=O)NCc1ccccc1)C(=O)Oc1cccc(C(=O)O)c1; assay: as §4; in short: as §2
# [18] = substrate: CO[C@@H](C(=O)NCc1ccccc1)C(=O)Oc1cccc(C(=O)O)c1; assay: as §4; in short: as §2
# [19] = substrate: CO[C@H](C(=O)NCc1ccccc1)C(=O)Oc1cccc(C(=O)O)c1; assay: as §4; in short: as §2
# [20] = substrate: O=C(CC(=O)Oc1cccc(C(=O)O)c1)NCc1ccccc1; assay: as §4; in short: as §2
# [21] = substrate: O=C(O)c1cccc(OC(=O)C(Cc2ccccc2)C(=O)NCc2ccccc2)c1; assay: as §4; in short: as §2
# [22] = substrate: CN(Cc1ccccc1)C(=O)CC(=O)Oc1cccc(C(=O)O)c1; assay: as §4; in short: as §2
# [23] = substrate: O=C(O)c1cccc(OC(=O)C2Cc3ccccc3N(Cc3ccccc3)C2=O)c1; assay: as §4; in short: as §2
# [24] = substrate: O=C(CC(=O)N(Cc1ccccc1)Cc1ccccc1)Oc1cccc(C(=O)O)c1; assay: as §4; in short: as §2
# [25] = substrate: O=C(O)c1cccc(OC(=O)C2CCN(Cc3ccccc3)C2=O)c1; assay: as §4; in short: as §2
# [26] = substrate: C[C@H](C(=O)NCc1ccccc1)C(=O)Oc1cccc(C(=O)O)c1; assay: (§5) Activity at Enterobacter cloacae P99 beta-lactamase by spectrophotometry; in short: as §2
# [27] = substrate: C[C@@H](C(=O)NCc1ccccc1)C(=O)Oc1cccc(C(=O)O)c1; assay: as §5; in short: as §2
# [28] = substrate: CO[C@@H](C(=O)NCc1ccccc1)C(=O)Oc1cccc(C(=O)O)c1; assay: as §5; in short: as §2
# [29] = substrate: CO[C@H](C(=O)NCc1ccccc1)C(=O)Oc1cccc(C(=O)O)c1; assay: as §5; in short: as §2
# [30] = substrate: O=C(CC(=O)Oc1cccc(C(=O)O)c1)NCc1ccccc1; assay: as §5; in short: as §2
# [31] = substrate: O=C(O)c1cccc(OC(=O)C(Cc2ccccc2)C(=O)NCc2ccccc2)c1; assay: as §5; in short: as §2
# [32] = substrate: CN(Cc1ccccc1)C(=O)CC(=O)Oc1cccc(C(=O)O)c1; assay: as §5; in short: as §2
# [33] = substrate: O=C(O)c1cccc(OC(=O)C2Cc3ccccc3N(Cc3ccccc3)C2=O)c1; assay: as §5; in short: as §2
# [34] = substrate: O=C(CC(=O)N(Cc1ccccc1)Cc1ccccc1)Oc1cccc(C(=O)O)c1; assay: as §5; in short: as §2
# [35] = substrate: O=C(O)c1cccc(OC(=O)C2CCN(Cc3ccccc3)C2=O)c1; assay: as §5; in short: as §2
# [36] = compound: O=C(CP(=O)(O)Oc1cccc(C(=O)O)c1)NCc1ccccc1; assay: Inhibition of Enterobacter cloacae P99 beta-lactamase assessed as inhibition of cephalothin turnover by spectrophotometry
# In short: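 Initial rates of 200 μM cephalothin hydrolysis were measured spectrophotometrically in 100 mM MOPS, pH 7.5, at 25 °C. Compounds were added from DMSO stocks, with final DMSO below 5%.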
# [37] = substrate: C[C@H](C(=O)NCc1ccccc1)C(=O)Oc1cccc(C(=O)O)c1; assay: (§6) Ratio of Kcat to Km for Actinomadura R39 DD-peptidase; settings: Actinomadura sp. R39; in short: as §2
# [38] = substrate: CO[C@@H](C(=O)NCc1ccccc1)C(=O)Oc1cccc(C(=O)O)c1; assay: as §6; settings: Actinomadura sp. R39; in short: as §2
# [39] = substrate: O=C(CC(=O)Oc1cccc(C(=O)O)c1)NCc1ccccc1; assay: as §6; settings: Actinomadura sp. R39; in short: as §2
# [40] = substrate: CN(Cc1ccccc1)C(=O)CC(=O)Oc1cccc(C(=O)O)c1; assay: as §6; settings: Actinomadura sp. R39; in short: as §2
# [41] = substrate: O=C(O)c1cccc(OC(=O)C2Cc3ccccc3N(Cc3ccccc3)C2=O)c1; assay: as §6; settings: Actinomadura sp. R39; in short: as §2
# [42] = substrate: O=C(O)c1cccc(OC(=O)C2CCN(Cc3ccccc3)C2=O)c1; assay: as §6; settings: Actinomadura sp. R39; in short: as §2
# [43] = substrate: C[C@H](C(=O)NCc1ccccc1)C(=O)Oc1cccc(C(=O)O)c1; assay: (§7) Activity at Actinomadura R39 DD-peptidase by spectrophotometry; settings: Actinomadura sp. R39; in short: as §2
# [44] = substrate: CO[C@@H](C(=O)NCc1ccccc1)C(=O)Oc1cccc(C(=O)O)c1; assay: as §7; settings: Actinomadura sp. R39; in short: as §2
# [45] = substrate: CN(Cc1ccccc1)C(=O)CC(=O)Oc1cccc(C(=O)O)c1; assay: as §7; settings: Actinomadura sp. R39; in short: as §2
# [46] = substrate: O=C(O)c1cccc(OC(=O)C2CCN(Cc3ccccc3)C2=O)c1; assay: as §7; settings: Actinomadura sp. R39; in short: as §2
protein,measurement,setting,value
"D-alanyl-D-alanine carboxypeptidase (Streptomyces sp. R61), P15555 (protein) MVSGTVGRGTALGAVLLALLAVPAQAGTAAAADLPAPDDTGLQAVLHTALSQGAPGAMVRVDDNGTIHQLSEGVADRATGRAITTTDRFRVGSVTKSFSAVVLLQLVDEGKLDLDASVNTYLPGLLPDDRITVRQVMSHRSGLYDYTNDMFAQTVPGFESVRNKVFSYQDLITLSLKHGVTNAPGAAYSYSNTNFVVAGMLIEKLTGHSVATEYQNRIFTPLNLTDTFYVHPDTVIPGTHANGYLTPDEAGGALVDSTEQTVSWAQSAGAVISSTQDLDTFFSALMSGQLMSAAQLAQMQQWTTVNSTQGYGLGLRRRDLSCGISVYGHTGTVQGYYTYAFASKDGKRSVTALANTSNNVNVLNTMARTLESAFCGKPTTAKLRSATSSATTVERHEDIAPGIARD",kcat/Km,[1],2.37 ×10⁴ /s/M
same,kcat/Km,[2],1.31 ×10³ /s/M
same,kcat/Km,[3],3.3 ×10⁴ /s/M
same,kcat/Km,[4],70 M⁻¹ s⁻¹
same,kcat/Km,[5],< 0.2 M⁻¹ s⁻¹
same,kcat/Km,[6],< 0.15 M⁻¹ s⁻¹
same,kcat/Km,[7],21 M⁻¹ s⁻¹
same,kcat/Km,[8],< 0.35 M⁻¹ s⁻¹
same,kcat/Km,[9],17.8 M⁻¹ s⁻¹
same,Km,[10],320 µM
same,kcat,[10],7.63 s⁻¹
same,Km,[11],90 µM
same,kcat,[11],0.12 s⁻¹
same,Km,[12],280 µM
same,kcat,[12],9.4 s⁻¹
same,Km,[13],104 µM
same,kcat,[13],0.7 s⁻¹
same,Km,[14],> 200 µM
same,kcat,[14],> 4.2 ×10⁻³ /s
same,Km,[15],> 200 µM
same,kcat,[15],> 3.6 ×10⁻³ /s
"Beta-lactamase (Enterobacter cloacae), P05364 (protein) MMRKSLCCALLLGISCSALATPVSEKQLAEVVANTITPLMKAQSVPGMAVAVIYQGKPHYYTFGKADIAANKPVTPQTLFELGSISKTFTGVLGGDAIARGEISLDDAVTRYWPQLTGKQWQGIRMLDLATYTAGGLPLQVPDEVTDNASLLRFYQNWQPQWKPGTTRLYANASIGLFGALAVKPSGMPYEQAMTTRVLKPLKLDHTWINVPKAEEAHYAWGYRDGKAVRVSPGMLDAQAYGVKTNVQDMANWVMANMAPENVADASLKQGIALAQSRYWRIGSMYQGLGWEMLNWPVEANTVVEGSDSKVALAPLPVAEVNPPAPPVKASWVHKTGSTGGFGSYVAFIPEKQIGIVMLANTSYPNPARVEAAYHILEALQ",kcat/Km,[16],2.13 ×10⁴ /s/M
same,kcat/Km,[17],2.36 ×10³ /s/M
same,kcat/Km,[18],7.4 ×10³ /s/M
same,kcat/Km,[19],2.9 ×10³ /s/M
same,kcat/Km,[20],2.45 ×10⁵ /s/M
same,kcat/Km,[21],1.9 ×10⁴ /s/M
same,kcat/Km,[22],4.7 ×10² /s/M
same,kcat/Km,[23],290 M⁻¹ s⁻¹
same,kcat/Km,[24],7.9 ×10³ /s/M
same,kcat/Km,[25],50 M⁻¹ s⁻¹
same,Km,[26],60 µM
same,kcat,[26],1.17 s⁻¹
same,Km,[27],2800 µM
same,kcat,[27],6.6 s⁻¹
same,Km,[28],> 1000 µM
same,kcat,[28],> 7.4 s⁻¹
same,Km,[29],> 1000 µM
same,kcat,[29],> 2.9 s⁻¹
same,Km,[30],170 µM
same,kcat,[30],41 s⁻¹
same,Km,[31],2.6 µM
same,kcat,[31],0.05 s⁻¹
same,Km,[32],700 µM
same,kcat,[32],0.33 s⁻¹
same,Km,[33],1400 µM
same,kcat,[33],0.41 s⁻¹
same,Km,[34],32 µM
same,kcat,[34],0.25 s⁻¹
same,Km,[35],2500 µM
same,kcat,[35],0.12 s⁻¹
same,kcat/Km,[36],45 M⁻¹ s⁻¹
"D-alanyl-D-alanine carboxypeptidase (Actinomadura sp. R39), P39045 (protein) MKQSSPEPLRPRRTGGRGGARRAAALVTIPLLPMTLLGASPALADASGARLTELREDIDAILEDPALEGAVSGVVVVDTATGEELYSRDGGEQLLPASNMKLFTAAAALEVLGADHSFGTEVAAESAPGRRGEVQDLYLVGRGDPTLSAEDLDAMAAEVAASGVRTVRGDLYADDTWFDSERLVDDWWPEDEPYAYSAQISALTVAHGERFDTGVTEVSVTPAAEGEPADVDLGAAEGYAELDNRAVTGAAGSANTLVIDRPVGTNTIAVTGSLPADAAPVTALRTVDEPAALAGHLFEEALESNGVTVKGDVGLGGVPADWQDAEVLADHTSAELSEILVPFMKFSNNGHAEMLVKSIGQETAGAGTWDAGLVGVEEALSGLGVDTAGLVLNDGSGLSRGNLVTADTVVDLLGQAGSAPWAQTWSASLPVAGESDPFVGGTLANRMRGTAAEGVVEAKTGTMSGVSALSGYVPGPEGELAFSIVNNGHSGPAPLAVQDAIAVRLAEYAGHQAPEGARMMRGPVQGSGELECSWVQAC",kcat/Km,[37],7.28 ×10² /s/M
same,kcat/Km,[38],5 ×10⁴ /s/M
same,kcat/Km,[39],< 1.5 M⁻¹ s⁻¹
same,kcat/Km,[40],3 M⁻¹ s⁻¹
same,kcat/Km,[41],< 20 M⁻¹ s⁻¹
same,kcat/Km,[42],8 M⁻¹ s⁻¹
same,Km,[43],> 1000 µM
same,kcat,[43],> 0.73 s⁻¹
same,Km,[44],53 µM
same,kcat,[44],2.81 s⁻¹
same,Km,[45],> 1000 µM
same,kcat,[45],> 3 ×10⁻³ /s
same,Km,[46],> 1000 µM
same,kcat,[46],> 8 ×10⁻³ /s

# Reference: ChEMBL document CHEMBL1157679, “Substituted aryl malonamates as new serine beta-lactamase substrates: structure-activity studies” (Bioorg Med Chem, 2010)
